The values that follow come from ChEMBL document CHEMBL1139230, “New beta-alanine derivatives are orally available glucagon receptor antagonists” (J Med Chem, 2007).

Molecules are shown by their SMILES. Calls of active or inactive are those of the source. The rule behind the calls is not given here. A value given as a limit tells only on which side of the number the result lay.

Series [1] deals with Glucagon receptor (Homo sapiens, UniProt P47871). In words: Inhibition of human cloned glucagon receptor expressed in BHK cells. The format is cell-based. An outline of the steps:
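Binding performed on plasma membranes from BHK cells expressing the cloned human glucagon receptor; IC50 values determined.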

Series [2] concerns the target Glucagon-like peptide 1 receptor (Homo sapiens, UniProt P43220). Kind of series: Inhibition of GLP1 receptor.
Series [3] is described as follows: Bioavailability in orally dosed dog. The format is ADME, organism-based, Canis lupus familiaris. The following applies: in vivo, po. Put shortly:
(§1)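 Dogs dosed orally and intravenously; oral availability and half-life after iv dosing determined.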

A short description of series [4]: Metabolic stability in iv dosed dog. The following applies: in vivo. Format: ADME, organism-based, Canis lupus familiaris. Put shortly: as §1
For series [5], the target named is Glucagon receptor (Rattus norvegicus, UniProt P30082). Kind of series: Inhibition of rat glucagon receptor.
Series [6] concerns Rattus norvegicus. In words: Reduction of blood glucose level in glucagon-challenged iv dosed Sprague-dawley rat at > 3 mg/kg. The format is functional, organism-based. Further details: dose 3 mg/kg. Put shortly:
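Anesthetized rats received the compound intravenously across a range of doses 5 min before a 3 µg/kg glucagon load. The rise in blood glucose was followed.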

The species named for the next series is Homo sapiens. Kind of series: Selectivity for glucagon receptor over GLP1 receptor.
Series [7] can be described thus: Bioavailability in rat at 4 mg/kg, po. Format: ADME, organism-based. The following applies: in vivo. An outline of the steps:
(§2)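 Rats given the compound at 4 mg/kg orally and 2 mg/kg intravenously. Plasma profiles yielded Cmax, Tmax, AUC, oral availability (F) and plasma half-life; half-life was taken from the iv dose.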

Series [8] can be described thus: Metabolic stability in rat at 2 mg/kg, iv. Format: ADME, organism-based. Also on record: dose 2 mg/kg, route intravenous. The following applies: in vivo. An outline of the steps:
as §2

Series [9] deals with Rattus norvegicus. Kind of series: AUC in rat at 4 mg/kg, po and 2 mg/kg, iv. The note with it: in vivo. The format is ADME, organism-based, Plasma. Put shortly:
as §2

A short description of series [10]: Cmax in rat at 4 mg/kg, po and 2 mg/kg, iv. Format: ADME, organism-based. The note with it: in vivo. An outline of the steps: as §2
Series [11] in a line: Tmax in rat at 4 mg/kg, po and 2 mg/kg, iv. The following applies: in vivo. The format is ADME, organism-based. An outline of the steps: as §2
Series [12] deals with Rattus norvegicus. In words: Reduction of blood glucose level in glucagon-challenged iv dosed Sprague-Dawley rat. Format: functional, organism-based. Put shortly: (§3)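 Rats were anesthetized and given the compound intravenously over a range of doses, 5 min before an exogenous glucagon load of 3 µg/kg. The read-out was the glucagon-stimulated rise in blood glucose.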
The test system of series [13] is Mus musculus. Kind of series: Reduction of blood glucose level in Umea ob/ob mouse at 100 mg/kg, po after 24 hrs. Format: functional. Put shortly: (§4)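 ob/ob mice (n = 6 per group), vehicle or compound at 100 mg/kg po. Blood glucose was measured before dosing and again at 2, 4, 6 and 24 h; the change from the predose value was reported.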
Series [14] has as its system Mus musculus. Kind of series: Reduction of blood glucose level in Umea ob/ob mouse at 100 mg/kg, po after 6 hrs. The format is functional. An outline of the steps:
as §4

Series [15] relates to Mus musculus. Kind of series: Reduction of blood glucose level in Umea ob/ob mouse at 100 mg/kg, po after 4 hrs. Format: functional. An outline of the steps:
as §4

Series [16] relates to Mus musculus. Kind of series: Reduction of blood glucose level in Umea ob/ob mouse at 100 mg/kg, po after 2 hrs. Format: functional. Put shortly:
as §4

The test system of series [17] is Mus musculus. In words: Reduction in cumulative food intake in Umea ob/ob mouse at 100 mg/kg, po. Format: functional. An outline of the steps: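 ob/ob mice given vehicle or compound at 100 mg/kg po; cumulative food intake per mouse recorded from 6 to 24 h postdose.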
Series [18] concerns Mus musculus. Kind of series: Blood glucose level in Umea ob/ob mouse at 100 mg/kg, po.
The next series deals with Liver microsomes. Kind of series: Metabolic turnover in rat liver microsomes at 10 uM. Format: ADME, Microsome. An outline of the steps: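 Metabolic rate estimated by incubating compounds with rat liver microsomes, used to rank metabolic stability.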
(In general: Microsomes from liver hold many membrane-bound enzymes, among them those of drug oxidation.)

For series [19], the system named is Rattus norvegicus. Kind of series: Reduction of blood glucose level in glucagon-challenged iv dosed Sprague-Dawley rat at 3 mg/kg. Format: functional, organism-based. Also on record: dose 3 mg/kg. Put shortly:
as §3

Chain of Glucagon-like peptide 1 receptor (P43220 whole entry): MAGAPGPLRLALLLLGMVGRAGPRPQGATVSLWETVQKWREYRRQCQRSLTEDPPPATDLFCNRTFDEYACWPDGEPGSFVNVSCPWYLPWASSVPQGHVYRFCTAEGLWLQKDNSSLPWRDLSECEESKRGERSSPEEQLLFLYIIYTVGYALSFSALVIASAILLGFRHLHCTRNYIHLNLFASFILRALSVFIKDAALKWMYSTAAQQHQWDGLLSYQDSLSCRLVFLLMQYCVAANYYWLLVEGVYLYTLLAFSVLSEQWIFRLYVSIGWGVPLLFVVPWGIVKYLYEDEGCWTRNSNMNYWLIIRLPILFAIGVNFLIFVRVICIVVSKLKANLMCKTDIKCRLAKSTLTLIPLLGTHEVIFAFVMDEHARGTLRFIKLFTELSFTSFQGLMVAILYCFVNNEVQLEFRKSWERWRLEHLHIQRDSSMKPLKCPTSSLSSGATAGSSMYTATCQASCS
Chain of Glucagon receptor (Homo sapiens, UniProt P47871) (P47871 whole entry): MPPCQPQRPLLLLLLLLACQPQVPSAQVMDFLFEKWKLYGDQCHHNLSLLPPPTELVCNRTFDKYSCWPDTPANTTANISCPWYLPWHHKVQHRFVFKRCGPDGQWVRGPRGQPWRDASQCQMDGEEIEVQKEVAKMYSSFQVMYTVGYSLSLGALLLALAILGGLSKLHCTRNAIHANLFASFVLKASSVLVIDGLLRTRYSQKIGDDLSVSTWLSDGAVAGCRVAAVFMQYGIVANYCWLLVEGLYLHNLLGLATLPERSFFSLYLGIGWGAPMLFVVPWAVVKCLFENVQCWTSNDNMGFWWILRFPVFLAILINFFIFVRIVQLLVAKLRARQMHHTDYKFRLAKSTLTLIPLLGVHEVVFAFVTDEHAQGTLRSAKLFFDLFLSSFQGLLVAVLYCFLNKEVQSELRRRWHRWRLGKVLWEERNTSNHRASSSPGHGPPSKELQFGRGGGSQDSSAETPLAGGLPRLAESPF
Chain of Glucagon receptor (Rattus norvegicus, UniProt P30082) (P30082 whole entry): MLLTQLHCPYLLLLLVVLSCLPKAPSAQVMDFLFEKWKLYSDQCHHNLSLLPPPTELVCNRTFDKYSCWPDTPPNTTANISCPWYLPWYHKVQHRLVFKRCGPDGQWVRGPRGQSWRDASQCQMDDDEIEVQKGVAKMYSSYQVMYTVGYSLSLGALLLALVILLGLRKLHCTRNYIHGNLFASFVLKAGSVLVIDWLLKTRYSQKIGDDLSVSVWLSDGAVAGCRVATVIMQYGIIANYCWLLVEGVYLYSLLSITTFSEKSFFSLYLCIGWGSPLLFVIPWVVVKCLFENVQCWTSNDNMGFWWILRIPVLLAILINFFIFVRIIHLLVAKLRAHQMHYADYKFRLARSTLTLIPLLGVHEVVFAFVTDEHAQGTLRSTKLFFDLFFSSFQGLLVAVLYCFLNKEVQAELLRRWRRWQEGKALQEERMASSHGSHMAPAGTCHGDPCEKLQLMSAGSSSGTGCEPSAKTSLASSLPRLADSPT

The IC50 is the concentration that inhibits the measured activity by half. Regarding `O=C(O)CCNC(=O)c1ccc(CN(CCC(c2ccccc2)c2ccccc2)C(=O)c2ccc(Cl)nc2)cc1`, the IC50 worked out at 7000 nM on Glucagon receptor [1] and 100000 nM in series [2].
On to `CNC(=O)C1CCC(N(Cc2ccc(C(=O)NCCC(=O)O)cc2)C(=O)Nc2ccc(OC(F)(F)F)cc2)CC1` (centres undefined), for which the IC50 against Glucagon receptor [1] was above 10000 nM.
As a reminder, the bioavailability is the share of a dose that reaches the circulation, judged against a reference dose that is usually intravenous. A lower bioavailability goes with poor availability. As usually defined, the half-life is the time in which the quantity being followed falls by half. A lower half-life goes with rapid decline. For orientation: AUC means the area under the concentration-time curve, a measure of exposure. Read a high AUC as high exposure. The term Cmax denotes the peak of the concentration-time curve. Broadly, the Tmax is the time from dosing to the highest level. Turning to `O=C(O)CCNC(=O)c1ccc(CN(C(=O)Nc2cc(Cl)cc(Cl)c2)c2ccc(C3=CCCCC3)cc2)cc1`, the bioavailability in series [3] stood at 65%; in series [7], 69%. Besides, the half-life in [4] was 1.53 h; in [8], 1.37 h. For the same compound, the IC50 at Glucagon receptor [5] is 122 nM; against Glucagon receptor [1], 27 nM; in series [2], 4900 nM. Also, in the series on Rattus norvegicus [6], the outcome was Active. Moreover, in the series filed under Homo sapiens, the Selectivity ratio is 180. In the series with Rattus norvegicus [9], this compound yielded an AUC of 2970 ng·h/mL. The compound further registered a Cmax in series [10] of 275 ng/mL. Also, the Tmax in series [11] was 1 h. Besides, the Activity entry in the series on Rattus norvegicus [12] was “Dose-dependent effect”; in the series on Mus musculus [13], 1.8 mM; in the series with Mus musculus [14], 9.5 mM; in the series on Mus musculus [15] it was 8.4 mM; in the series on Mus musculus [16] it was 6.8 mM; with Mus musculus [17] it was 8.4 g. Also, the Activity in the series with Mus musculus [18] stood at 18.3 mM.
The compound `CCCC1CCC(N(Cc2ccc(C(=O)NCCC(=O)O)cc2)C(=O)Nc2ccc(OC(F)(F)F)cc2)CC1` (centres undefined) registered an IC50 against Glucagon receptor [1] of 122 nM.
On to `CC(C)(C)[C@H]1CC[C@H](N(Cc2ccc(C(=O)NCCC(=O)O)cc2)C(=O)Nc2cc(C(F)(F)F)cc(C(F)(F)F)c2)CC1`, for which the Activity in the series with Liver microsomes came out at 139 pmol/min.
Take `CC(C)(C)[C@H]1CC[C@H](N(Cc2ccc(C(=O)NCCC(=O)O)cc2)C(=O)Nc2ccc(OC(F)(F)F)cc2C#N)CC1`: the IC50 at Glucagon receptor [1] turned out to be 56 nM. The compound further returned an Activity with Liver microsomes of 63 pmol/min.
With `O=C(O)CCNC(=O)c1ccc(CN(C(=O)Nc2ccc(OC(F)(F)F)cc2)C2CCC(C(=O)NCC3CC3)CC2)cc1` (centres undefined), the IC50 on Glucagon receptor [1] was above 10000 nM.
Compound `CC(C)(C)[C@H]1CC[C@H](N(Cc2ccc(C(=O)NCCC(=O)O)cc2)C(=O)Nc2ccc(Cl)c(Cl)c2)CC1` gave an Activity with Liver microsomes of 232 pmol/min.
Compound `COCCCNC(=O)c1ccc(CN(C(=O)Nc2ccc(OC(F)(F)F)cc2)C2CCC(C(C)(C)C)CC2)cc1` (centres undefined) registered an IC50 at Glucagon receptor [1] above 10000 nM.
Consider `CC(C)(C)[C@H]1CC[C@H](N(Cc2ccc(C(=O)NCCC(=O)O)cc2)C(=O)Nc2ccc(C#N)cc2OC(F)(F)F)CC1`, for which, in the series with Liver microsomes, the Activity is 130 pmol/min.
`CC(C)c1ccc(NC(=O)N(Cc2ccc(C(=O)NCCC(=O)O)cc2)[C@H]2CC[C@H](C(C)(C)C)CC2)cc1` showed an IC50 against Glucagon receptor [1] of 35 nM. This compound also gave an Activity in the series on Liver microsomes of 283 pmol/min. The bioavailability in series [7] came to 2%. Besides, the half-life in series [8] was 0.333 h. This compound showed an AUC in the series on Rattus norvegicus [9] of 43.3 ng·h/mL. This compound returned a Cmax in series [10] of 40 ng/mL. Moreover, in [11], the Tmax is 0.25 h.
Turning to `CC(C)(C)[C@H]1CC[C@H](N(Cc2ccc(C(=O)NCCC(=O)O)cc2)C(=O)Nc2ccc(OC(F)(F)F)cc2)CC1`, the bioavailability in series [3] stood at 10%; in series [7] it was 17%. Besides, the half-life in [4] amounted to 1.68 h; in series [8], 1.5 h. Besides, the IC50 at Glucagon receptor [5] turned out to be 56 nM; at Glucagon receptor [1], 55 nM; in [2] it was 1000 nM. Further, the figures for the Activity in the series on Liver microsomes and in the series on Rattus norvegicus [12] were 100 pmol/min and “Dose-dependent effect”, respectively. This compound also returned an AUC with Rattus norvegicus [9] of 217 ng·h/mL. The Cmax in series [10] is 106 ng/mL. In addition, in series [11], the Tmax was 1 h. In the series with Rattus norvegicus [19], the outcome was Active.
`CCCCc1ccc(NC(=O)N(Cc2ccc(C(=O)NCCC(=O)O)cc2)C2Cc3ccccc3C2)cc1` returned an IC50 on Glucagon receptor [1] of 179 nM.
Still for that read-out and setting: the same measure for `CC(C)(CC(=O)O)NC(=O)c1ccc(CN(C(=O)Nc2ccc(OC(F)(F)F)cc2)C2CCC(C(C)(C)C)CC2)cc1` (centres undefined): above 10000 nM.
Still for that read-out and setting: the same measure for `O=C(O)CCNC(=O)c1ccc(CN(C(=O)Nc2ccc(SC(F)(F)F)cc2)C2Cc3ccccc3C2)cc1`: 262 nM.
For the compound `COC1CCC(N(Cc2ccc(C(=O)NCCC(=O)O)cc2)C(=O)Nc2ccc(OC(F)(F)F)cc2)CC1` (centres undefined), the IC50 against Glucagon receptor [1] is above 10000 nM.
On the same count and under the same terms, the same measure for `CC(C)(C)C1CCC(N(Cc2ccc(C(=O)NCCCC(=O)O)cc2)C(=O)Nc2ccc(OC(F)(F)F)cc2)CC1` (centres undefined): above 10000 nM; for `CC(C)(C)C1CCC(N(Cc2ccc(C(=O)NCC(=O)O)cc2)C(=O)Nc2ccc(OC(F)(F)F)cc2)CC1` (centres undefined): 1700 nM; for `CC(C)(C)[C@H]1CC[C@H](N(Cc2ccc(C(=O)NCCC(=O)O)cc2)C(=O)Nc2ccc(C#N)cc2)CC1`: 1050 nM.
On Glucagon receptor [1], `O=C(O)CCNC(=O)c1ccc(CN(C(=O)Nc2ccc(OC(F)(F)F)cc2)c2ccc(C3CCCCC3)cc2)cc1` gave an IC50 of 61 nM. Further, in [7], the bioavailability stood at 54%. The compound also returned a half-life in series [8] of 1.07 h. In the series with Rattus norvegicus [9], this compound had an AUC of 1600 ng·h/mL. This compound also yielded a Cmax in [10] of 316 ng/mL. In addition, in series [11], the Tmax was 4 h.
As for `CC(C)(C)C1CCC(N(Cc2ccc(C(=O)NCC(=O)NO)cc2)C(=O)Nc2ccc(OC(F)(F)F)cc2)CC1` (centres undefined), the IC50 against Glucagon receptor [1] was 2960 nM.
On to `CC(C)(C)C1CCC(N(Cc2ccc(C(=O)NCCC(N)=O)cc2)C(=O)Nc2ccc(OC(F)(F)F)cc2)CC1` (centres undefined), for which the IC50 against Glucagon receptor [1] was above 10000 nM.
On the same count and under the same terms, with `CC(C)(C)C1CCC(N(Cc2ccc(C(=O)N3CCCC(C(=O)O)C3)cc2)C(=O)Nc2ccc(OC(F)(F)F)cc2)CC1` (centres undefined) the figure was 1000 nM; with `CCCCC(CC)N(Cc1ccc(C(=O)NCCC(=O)O)cc1)C(=O)Nc1ccc(OC(F)(F)F)cc1` (centres undefined), 141 nM; with `O=C(O)CCNC(=O)c1ccc(CN(C(=O)Nc2ccc(OC(F)(F)F)cc2)C2CCC(C(=O)O)CC2)cc1` (centres undefined), above 10000 nM.
Same read-out and setting: the same measure for `O=C(O)CCNC(=O)c1ccc(CN(CC(c2ccccc2)c2ccccc2)C(=O)c2csc3ccc(Cl)cc23)cc1`: 116 nM.
